The subject of one data set is HEK293. Kind of data set: Cytotoxicity against HEK293 cells at 0.1 to 10 uM after 24 to 72 hrs by MTT assay. The class given is cell-based. Particulars: human, hek293, 10 µM. In a few lines:
(§1)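 Seeded at 2×10^4 cells/mL in serum-containing medium (PC12: RPMI 1640, 10% horse serum, 5% FBS; HEK293 and HT22: DMEM, 10% FBS) for 24 h, then 0.1, 1 or 10 μM compound for 24, 48 or 72 h. MTT 5 mg/mL, 4 h, 37 °C; DMSO-dissolved formazan read at 570 nm; % of untreated control; three replicates, three experiments.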

The next data set has as its system MCF7. Kind of data set: Induction of human MCF7 cells growth containing endogenous ERalpha receptor at 1 uM by MTT assay relative to estradiol. It is filed as functional. In a few lines:
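Breast cancer cells at 8000/well in phenol red-free MEM, 1 μg/mL insulin, 5% charcoal-stripped FBS; after 72 h, 96 h exposure; MTT formazan at 550 nm.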

A further data set deals with Ishikawa. As to the kind of experiment: Induction of human Ishikawa cells growth containing endogenous ERalpha receptor at 1 uM by MTT assay relative to estradiol. It is filed as functional, cell-based. In a few lines: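 Endometrial cells at 8000/well in phenol red-free MEM, 1 μg/mL insulin, 5% charcoal-stripped FBS; compound added 24 h after plating, 96 h exposure; MTT at 550 nm.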

For data set [1], the system named is PC-12. As to the kind of experiment: Induction of dopamine release in rat PC12 cells at 10 nM after 10 mins by radioimmunoassay relative to control. It is filed as functional. The essentials:
(§2)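 PC12 cells at 10^6/well on poly(L-lysine) exposed to 10 nM steroid in serum-free medium for 5–30 min or 3–48 h; 1 mL supernatant acidified with 0.1 M HCl; dopamine measured by 125I radioimmunoassay after COMT conversion to 3-methoxytyramine and acylation. Expressed as % of untreated cells; four independent experiments.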

Data set [2] concerns PC-12. As to the kind of experiment: Neuroprotective activity in rat PC12 cells assessed as inhibition of serum deprivation-induced apoptosis after 24 hrs by APO Percentage apoptosis assay. It is filed as functional, cell-based. Particulars: PC-12, 24 h.
Data set [3] concerns the target Estrogen receptor beta (Homo sapiens) (UniProt Q92731). As to the kind of experiment: Antagonist activity at ERbeta in HEK293 cells assessed as inhibition of ERE-dependent luciferase expression at 1 uM relative to ICI-182780. The class given is functional, cell-based. Further details: scale not given: the % may be the effect or the level left.
Data set [4] has as its target T1, Estrogen receptor (Homo sapiens) (UniProt P03372).
T1 sequence (whole entry): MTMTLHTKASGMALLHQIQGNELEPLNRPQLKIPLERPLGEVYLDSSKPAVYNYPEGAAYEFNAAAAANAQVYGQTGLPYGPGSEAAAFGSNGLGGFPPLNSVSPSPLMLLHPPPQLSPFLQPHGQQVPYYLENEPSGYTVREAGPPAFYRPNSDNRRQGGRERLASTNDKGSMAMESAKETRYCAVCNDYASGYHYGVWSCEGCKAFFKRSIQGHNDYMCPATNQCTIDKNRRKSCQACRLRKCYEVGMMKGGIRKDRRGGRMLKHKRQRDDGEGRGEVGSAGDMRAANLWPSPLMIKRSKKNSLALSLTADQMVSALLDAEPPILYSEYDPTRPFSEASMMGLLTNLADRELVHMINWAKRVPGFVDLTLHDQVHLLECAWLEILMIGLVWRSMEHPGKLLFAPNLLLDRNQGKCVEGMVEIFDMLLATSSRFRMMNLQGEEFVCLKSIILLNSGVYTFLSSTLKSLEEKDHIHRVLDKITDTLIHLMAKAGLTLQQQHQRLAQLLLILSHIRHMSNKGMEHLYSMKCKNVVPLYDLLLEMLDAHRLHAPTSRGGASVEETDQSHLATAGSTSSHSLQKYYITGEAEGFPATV
As to the kind of experiment: Antagonist activity at estrogen receptor in human Ishikawa cells assessed as inhibition of ERE-dependent alkaline phosphatase levels at 1 uM relative to ICI-182780. The class given is functional, cell-based. The arrangement: scale not given: the % may be the effect or the level left.

For data set [5], the target named is T1, Estrogen receptor (Homo sapiens). Kind of data set: Antagonist activity at ERalpha in human MCF7:D5L cells assessed as inhibition of ERE-dependent luciferase expression at 1 uM relative to ICI-182780. The class given is functional, cell-based.
Data set [6] has the same target. As to the kind of experiment: Agonist activity at estrogen receptor in human Ishikawa cells assessed as induction of ERE-dependent alkaline phosphatase level at 1 uM relative to estradiol. It is filed as functional, cell-based.
The target is the same in data set [7]. Kind of data set: Agonist activity at ERalpha in human MCF7:D5L cells assessed as induction of ERE-dependent luciferase expression at 1 uM relative to estradiol. The class given is functional, cell-based.
In data set [8] the test system is PC-12. Kind of data set: Cytotoxicity against rat PC12 cells at 0.1 to 10 uM after 24 to 72 hrs by MTT assay. The class given is cell-based. Particulars: pc-12, 10 µM. In a few lines:
as §1

Data set [9] deals with PC-12. As to the kind of experiment: Neuroprotective activity against serum deprivation-induced apoptosis in rat PC12 cells assessed as increase in antiapoptotic protein Bcl2 levels at 10 nM after 12 hrs by Western blot. The class given is functional, cell-based. The essentials: (§3)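 PC12 cells cultured 12 h in serum-free medium (0.1% BSA, 10 nM haloperidol) with 10 nM steroid; total protein extracts Western blotted for Bcl-2 or Bcl-xL, band intensity by densitometry normalized to actin; % of control; three independent experiments.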

In data set [10] the test system is PC-12. Kind of data set: Induction of tyrosine hydroxylase mRNA expression in rat PC12 cells at 10 nM after 6 hrs mins by RT-PCR. The class given is functional, cell-based. In a few lines: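 PC12 cells incubated 6 h with 10 nM steroid; TH mRNA measured by RT-PCR, 33 cycles, 368 bp product on 2% agarose gel, normalized to GAPDH mRNA.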
In data set [11] the test system is PC-12. As to the kind of experiment: Induction of dopamine release in rat PC12 cells at 10 nM after 24 hrs mins by radioimmunoassay. It is filed as functional, cell-based. In a few lines:
as §2

Data set [12] in a line: Cytotoxicity against mouse HT22 cells at 0.1 to 10 uM after 24 to 72 hrs by MTT assay. It is filed as cell-based. Particulars: ht-22, 10 µM. In a few lines: as §1
In a further data set the test system is LNCaP. As to the kind of experiment: Induction of human LNCAP cells growth containing endogenous […] receptor at 1 uM by MTT assay relative to estradiol. The class given is functional, cell-based. In a few lines: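 Prostate cells at 5000/well on polylysine-coated wells in phenol red-free RPMI with 10% charcoal-stripped FBS; after 72 h, 96 h exposure; MTT at 550 nm.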

Data set [13] relates to PC-12. Kind of data set: Neuroprotective activity against serum deprivation-induced apoptosis in rat PC12 cells assessed as increase in antiapoptotic protein Bcl-XL levels at 10 nM after 12 hrs by Western blot. It is filed as functional, cell-based. In a few lines: as §3
Data set [14] can be described thus: Displacement of [3H]DHEA from DHEA-binding site in rat PC12 cell membranes by […] counting. Further details: species or system Membrane. Particulars: pc-12.
Data set [15] concerns the target Estrogen receptor beta (Homo sapiens) (UniProt Q92731). As to the kind of experiment: Agonist activity at ERbeta in HEK293 cells assessed as induction of ERE-dependent luciferase expression at 1 uM relative to estradiol. The class given is functional, cell-based.
The subject of data set [16] is PC-12. Kind of data set: Neuroprotective activity in rat PC12 cells assessed as inhibition of serum deprivation-induced apoptosis after 24 hrs by FACS flow cytometry. The class given is functional, cell-based. In a few lines: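 PC12 cells (10^6/well) 24 h in serum-free medium with BSA plus 100 nM steroid; stained with 2 μg/mL annexin V-FITC (10 min, dark, HEPES/CaCl2 buffer pH 7.4) and propidium iodide, analysed by flow cytometry within 20 min, 10000 cells per treatment; at least four experiments in triplicate.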

For data set [17], the system named is PC-12. Kind of data set: Neuroprotective activity in rat PC12 cells assessed as inhibition of serum deprivation-induced apoptosis at 100 nM after 24 hrs by APO Percentage apoptosis assay. The class given is functional, cell-based. In a few lines: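 PC12 cells cultured 24 h in serum-free medium with BSA and 10 nM haloperidol plus 100 nM steroid. Apoptotic cells stained with APOPercentage dye, dye released and read at 550 nm (reference 620 nm); expressed relative to serum-free control; at least four experiments in triplicate.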

Activity calls are given as the source filed them. The calls are words filed in the database; no cut-off is given here.

Sequence of Estrogen receptor beta (Homo sapiens) (Q92731 whole entry): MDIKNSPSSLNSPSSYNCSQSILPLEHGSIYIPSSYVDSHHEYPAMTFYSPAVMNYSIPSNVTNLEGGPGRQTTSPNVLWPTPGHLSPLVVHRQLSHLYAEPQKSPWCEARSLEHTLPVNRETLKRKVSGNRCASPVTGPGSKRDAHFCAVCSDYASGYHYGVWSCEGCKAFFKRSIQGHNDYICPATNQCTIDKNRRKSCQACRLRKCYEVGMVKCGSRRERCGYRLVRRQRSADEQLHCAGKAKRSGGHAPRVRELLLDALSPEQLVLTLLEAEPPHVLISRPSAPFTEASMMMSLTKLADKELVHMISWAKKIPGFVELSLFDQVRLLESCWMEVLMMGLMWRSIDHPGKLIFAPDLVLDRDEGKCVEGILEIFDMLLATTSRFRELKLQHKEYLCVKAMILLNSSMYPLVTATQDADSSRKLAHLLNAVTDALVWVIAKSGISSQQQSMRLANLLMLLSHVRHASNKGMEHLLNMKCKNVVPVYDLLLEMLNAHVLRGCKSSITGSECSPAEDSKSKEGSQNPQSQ

On to `C[C@]12CC[C@H](O)CC1=CC[C@@H]1[C@@H]2CC[C@@]2(C)[C@H]1CC[C@]21O[C@@H]1CO`, for which the Activity entry is “Non-toxic” with HEK293; 31% in data set [3]; 24% in data set [4]; “Non-toxic” in the data set with PC-12 [8]; “Non-toxic” in [12]. The outcome (with MCF7; with Ishikawa; in data set [5]; in [6]; in [7]; with LNCaP) was inactive. In [15], the outcome was inactive. Besides, the “fold change (FC)” value with PC-12 [1] is listed as 2. Moreover, the IC50 in the data set with PC-12 [2] came to 6.4 nM; in [14], 18.6 nM. Further, the outcome in the data set on PC-12 [9], with PC-12 [10], with PC-12 [11], with PC-12 [13] and in the data set with PC-12 [16] was Active.
Regarding `COC[C@]1(O)CC[C@@]2(C)C(=CC[C@@H]3[C@@H]2CC[C@]2(C)C(=O)CC[C@@H]32)C1`, the inhibition entry in the data set on PC-12 [17] was “inactive”.
Same read-out and setting: the same measure for `C[C@]12CC[C@@](O)(CN=[N+]=[N-])CC1=CC[C@@H]1[C@@H]2CC[C@]2(C)C(=O)CC[C@@H]12`: “inactive”.
Take `C[C@]12CC[C@@](O)(CC#N)CC1=CC[C@@H]1[C@@H]2CC[C@]2(C)C(=O)CC[C@@H]12`: the inhibition entry in the data set with PC-12 [17] is “inactive”.
On the same count and under the same terms, under `CCCC[C@@]1(O)CC[C@@]2(C)C(=CC[C@@H]3[C@@H]2CC[C@]2(C)C(=O)CC[C@@H]32)C1` stands “inactive”.
Consider `C[C@]12CC[C@H](O)CC1=CC[C@@H]1[C@@H]2CC[C@@]2(C)[C@H]1CC[C@]21O[C@H]1CO`, for which the Activity result (in the data set with HEK293; with PC-12 [8]; in data set [12]) was “Non-toxic” in each case. In addition, the outcome (in the data set with MCF7; in the data set with Ishikawa; in [3]; in [4]; in data set [5]; in data set [6]) was inactive. The outcome (in data set [7]; in the data set with LNCaP; in data set [15]) was inactive. Also, the IC50 in the data set with PC-12 [2] was found to be 99 nM; in [14] it was 0.11 nM. Moreover, the result in the data set on PC-12 [9], in the data set with PC-12 [13] and with PC-12 [16] was Active.
For the molecule `C[C@]12CC[C@H](O)CC1=CC[C@@H]1[C@@H]2CC[C@]2(C)C(=O)CC[C@@H]12` [PRASTERONE], the IC50 in the data set with PC-12 [2] amounted to 0.29 nM; in data set [14], 1.65 nM.
Turning to `C[C@]12CC[C@H](O)CC1=CC[C@@H]1[C@@H]2CC[C@@]2(C)[C@H]1CC[C@@]21CO1`, the Activity result is “Non-toxic” in the data set on HEK293; 33% in the data set on MCF7; 22% in data set [6]; 29% in [7]; “Non-toxic” with PC-12 [8]; “Non-toxic” in data set [12]. Also, the result (in the data set with Ishikawa; in data set [3]; in data set [4]; in [5]; in the data set on LNCaP; in [15]) was inactive. Also, the “fold change (FC)” value with PC-12 [1] is 2. In addition, the half-maximal inhibitory concentration (IC50) came to 0.19 nM in the data set with PC-12 [2] and 0.04 nM in data set [14]. Further, the result in the data set with PC-12 [9], with PC-12 [10], with PC-12 [11], in the data set with PC-12 [13] and with PC-12 [16] was Active.
In the case of `CO[C@H]1CC[C@H]2[C@@H]3CC=C4C[C@@H](O)CC[C@]4(C)[C@H]3CC[C@]12C`, the inhibition result in the data set with PC-12 [17] is “inactive”.
On the same count and under the same terms, the same measure for `C[C@@]1(O)CC[C@@]2(C)C(=CC[C@@H]3[C@@H]2CC[C@]2(C)C(=O)CC[C@@H]32)C1`: “inactive”; for `C[C@]1(O)CC[C@@]2(C)C(=CC[C@@H]3[C@@H]2CC[C@]2(C)C(=O)CC[C@@H]32)C1`: “inactive”.

The values above are taken from ChEMBL document CHEMBL1154375, “Novel dehydroepiandrosterone derivatives with antiapoptotic, neuroprotective activity” (J Med Chem, 2009).
